Reference: ChEMBL document CHEMBL1138715, “Isoxazole-3-hydroxamic acid derivatives as peptide deformylase inhibitors and potential antibacterial agents” (Bioorg Med Chem Lett, 2004)
pIC50: −log10 of the molar value. Converted amounts (≈) assume the structure as drawn.

Columns and labels:
Assay type in all cases: functional
Staphylococcus aureus [1] = test: In vitro inhibitory activity against Staphylococcus aureus
Procedure, shortened: (§1)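 Enzyme inhibition of peptide deformylase (PDF) from E. coli or S. aureus, in vitro. IC50 reported in µM as the mean of three experiments.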

Escherichia coli [2] = test: In vitro antibacterial activity against Escherichia coli hyperpermeable strain EC-DC2
Procedure, shortened: (§2)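 MIC, the lowest inhibiting concentration in µg/mL, determined in liquid culture by NCCLS standard dilution susceptibility conditions for aerobically growing bacteria. EC-ATCC-25922 is wild-type E. coli; EC-DC2 is a hyperpermeable E. coli strain.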

Escherichia coli [3] = test: In vitro antibacterial activity against Escherichia coli mutant strain EC-AH547
Procedure, shortened: (§3)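 MICs in µg/mL, determined by dilution susceptibility testing in liquid culture under NCCLS standard conditions for aerobically growing bacteria. Strains: EC-AH547, a tolC E. coli mutant with reduced efflux-pump activity; SA-101, a multiresistant S. aureus; SA-ATCC-25923, wild-type S. aureus.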

Staphylococcus aureus [4] = test: In vitro antibacterial activity against Staphylococcus aureus wild type SA-ATCC-25923; procedure, shortened: as §3
Escherichia coli [5] = test: In vitro antibacterial activity against Escherichia coli wild type EC-ATCC-25922; procedure, shortened: as §2
Staphylococcus aureus [6] = test: In vitro antibacterial activity against Staphylococcus aureus multi-resistant strain SA-101; procedure, shortened: as §3
Escherichia coli [7] = test: In vitro inhibitory activity against Escherichia coli; procedure, shortened: as §1

Row | SMILES | pIC50 (Staphylococcus aureus [1]) | also measured
1 | CC(C)c1ccccc1S(=O)(=O)Cc1cc(C(=O)NO)no1 | 5.47 | 
2 | CC(C)c1ccccc1SCc1cc(C(=O)NO)no1 | 5.12 | 
3 | CC(=O)Nc1ccc(SCc2cc(C(=O)NO)no2)cc1 | 4.38 | 
4 | COc1cccc(SCc2cc(C(=O)NO)no2)c1 | 5.66 | MIC (Escherichia coli [2]): 128 µg/mL (≈ 457 µM); MIC (Escherichia coli [3]): 128 µg/mL (≈ 457 µM); MIC (Staphylococcus aureus [4]): > 128 µg/mL; MIC (Escherichia coli [5]): > 128 µg/mL
5 | O=C(NO)c1cc(CSc2ccc(Cl)c(Cl)c2)on1 | 5.70 | MIC (Escherichia coli [2]): 32 µg/mL (≈ 100 µM); MIC (Staphylococcus aureus [6]): 128 µg/mL (≈ 401 µM); MIC (Escherichia coli [3]): 16 µg/mL (≈ 50.1 µM); MIC (Staphylococcus aureus [4]): 128 µg/mL (≈ 401 µM); MIC (Escherichia coli [5]): > 128 µg/mL
6 | O=C(NO)c1cc(CSc2ccc(F)cc2)on1 | 5.82 | 
7 | O=C(NO)c1cc(CSc2cccc(Cl)c2)on1 | 5.64 | MIC (Escherichia coli [2]): 32 µg/mL (≈ 112 µM); MIC (Escherichia coli [3]): 64 µg/mL (≈ 225 µM); MIC (Staphylococcus aureus [4]): > 128 µg/mL; MIC (Escherichia coli [5]): > 128 µg/mL
8 | COc1ccc(SCc2cc(C(=O)NO)no2)cc1 | 4.62 | 
9 | COc1cccc(S(=O)(=O)Cc2cc(C(=O)NO)no2)c1 | 5.19 | 
10 | O=C(NO)c1cc(CSCc2cccc(C(F)(F)F)c2)on1 | 5.66 | 
11 | O=C(NO)c1cc(CSc2ccc(Cl)cc2)on1 | 5.89 | MIC (Escherichia coli [2]): 32 µg/mL (≈ 112 µM); MIC (Escherichia coli [3]): 64 µg/mL (≈ 225 µM); MIC (Staphylococcus aureus [4]): > 128 µg/mL; MIC (Escherichia coli [5]): 128 µg/mL (≈ 450 µM)
12 | O=C(NO)c1cc(CSc2ccccc2Cl)on1 | 5.42 | 
13 | Cc1ccc(S(=O)(=O)Cc2cc(C(=O)NO)no2)cc1 | 5.85 | pIC50 (Escherichia coli [7]): 4.94

Further compounds by rising pIC50 (Staphylococcus aureus [1]), results first:

Row | pIC50 (Staphylococcus aureus [1]) | SMILES | also measured
14 | 4.42 | Cc1cc(C)c(SCc2cc(C(=O)NO)no2)c(C)c1 | 
15 | 5.03 | O=C(NO)c1cc(CSc2ccccc2C(F)(F)F)on1 | 
16 | 5.06 | O=C(NO)c1cc(CSc2ccc(C(F)(F)F)cc2)on1 | 
17 | 5.31 | O=C(NO)c1cc(CSc2ccccc2Br)on1 | 
18 | 5.40 | Cc1ccc(SCc2cc(C(=O)NO)no2)cc1 | 
19 | 5.70 | O=C(NO)c1cc(CSc2cccc(Br)c2)on1 | 
20 | 5.77 | O=C(NO)c1cc(CS(=O)(=O)c2cccc(Cl)c2)on1 | 
21 | 6.05 | Cc1ccc([S+]([O-])Cc2cc(C(=O)NO)no2)cc1 (stereo not given) | 
22 | 6.10 | O=C(NO)c1cc(CS(=O)(=O)c2ccc(Cl)cc2)on1 | 
